According to the EternaBench riboswitch data:

System: MS2 coat protein
Experiment: apparent Kd, MS2 coat protein; higher = weaker binding; RNA-MaP array; FMN 200 µM where present
How it was run: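 Designs on Illumina sequencing-chip clusters, transcribed by stalled E. coli RNA polymerase, were exposed to SNAP-549-labelled MS2 coat protein in doubling steps from 0.7 or 1.5 nM up to 3 µM, without and then with constant ligand. The buffer held 100 mM Tris-HCl pH 7.5, 80 mM KCl, 4 mM MgCl2, BSA, DTT, yeast tRNA and Tween-20. Apparent Kd values are medians of filtered per-cluster binding-curve fits to green signal normalised to red-channel RNA signal and control-cluster median Fmax.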

[1] = designed as: OFF switch for flavin mononucleotide, no ligand
[2] = ligand present: flavin mononucleotide, designed as: OFF switch for flavin mononucleotide
[3] = designed as: ON switch for flavin mononucleotide, no ligand
[4] = ligand present: flavin mononucleotide, designed as: ON switch for flavin mononucleotide

Sequence | apparent Kd [1] [nM] | apparent Kd [2] [nM] | apparent Kd [3] [nM] | apparent Kd [4] [nM]
UGGGUAAAUGUAGGAUAUUUAUAUUAAUAGUAUGGAGAAGGACAUGAGGAUCACCCAUGUACAGGGAGUUACCCAUUUCCUCUC | 670 | 662 |  | 
CCGCUGUCAGGAUAUCGUGCAUACAACGAAAGUUCUAUGUGCGAGAAGGGACAUGAGGAUCACCCAUGUUUCCG | 16.6 | 25.8 |  | 
AACCAUGAGCGAGGAUAUCACCCUACGGAGUGGUGAGAAGGCGCAACAUGAGGAUCACCCAUGUACAAAUGCGGGACCCUUUUC | 31 | 92.6 |  | 
GUAGCAUAAUCAGGAUAUUCAGAGAAUAGAUAGACAUGAGGAUCACCCAUGUGGCGAAAGCCUAGGGAGAAGGGAUAAUGCUAC |  |  | 190 | 32.5
UAGGUCGCAGGAUAUGCUGGGUGCAUAUCUUAGUGCAGGAGACAUGAGGAUCACCCAUGUAGAAGGGCGCGCUG | 44.9 | 124 |  | 
CAGUGCUGUUGAGAGGAUAUGCGGCGACGGACAUGAGGAUCACCCAUGUUAGCGACAGCGUUGCGGCAGAAGGCUCUGCCCACUG |  |  | 11.2 | 10.4
UCAGUAGAGUGAGGAUAUACGAAAGGCGAUCCAUACAUGAGGAUCACCCAUGUAGAAGGCACUCUACUGUAAGUCGGAAACGAC | 173 | 12.3 |  | 
ACAAGUUUGUAGAAGGACGACUAAUUUGUAUUCGUAGGAUAUACUAUUUACAUGAGGAUCACCCAUGUUUUUAUGGAACAAUGU | 11.9 | 16.2 |  | 
AUCAUGAGAGGAUAUACAUGAGGAUCACCCAUGUUGUUAACACCAUGAGCUCAUUUACGUAGAAGGCUCAUUUG | 28.1 | 51.9 |  | 
UAAUCGUUGCAGAAGGUUAUUUUUUUAACAUUUCUCUUAACAUGAGGAUCACCCAUGUUUUUGAUGAAGGAUAUGCAACGGUAG | 6.67 | 5.51 |  | 
AAAAUCGAAGGAUAUACAUAUCCUUUAGCGGCAAUGCCGCGACAUGAGGAUCACCCAUGUAGAAGGUCGUAAAA | 27.6 | 31.5 |  | 
UCGUACUAGGGAGGAUAUGGGAAGAUACAUGAGGAUCACCCAUGUUUAAGAAUGCCGAGAGGCAACUAGAAGGCCCUAGUACCU |  |  | 391 | 19.1
AGUCGGAGCAGAGGAUAUUACAUGAGGAUCACCCAUGUAUGAACCAAUAGCUGGAAACAGCAAUGUAAGAAGGCUGCUCCGACA | 37.6 | 426 |  | 
AACGAGGCAGGAUAUACAUGAGGAUCACCCAUGUGCUUGCAUGGCGUGGGAAGUCAUCGUAGAAGGGCCAUGCC | 154 | 74.2 |  | 
UGUAUUAAUGGAGGAUAUCGAUAUCAAACAUGAGGAUCACCCAUGUUGAGGAUCACCCAUGUCCAUGAGAAGGCUGGCGUACUU |  |  | 30.4 | 29.2
CGUAAGAUGCAGAAGGUGUUAGCUAGAGCUACGACAUGAGGAUCACCCAUGUACUAGAAACAGUACAAGGAUAUGCAUCUUACC |  |  | 18.8 | 6.58
UGAGGACAUGAGGAUCACCCAUGUAAGGAUAUGCGGAGAGAUUGGAGAGGUCGAGGAGGCAGAAGGUACAGGAC | 143 | 74.7 |  | 
AAAAAAUGAGGAUAUACAUGAAAAAAAAAAAAAAAAAAAAAACAUGAGGAUCACCCAUGUAGAAGGCGUAAAAA | 51.2 | 41.4 |  | 
AAAAAACAUGAGGAUCACCCAUGUUAGGAUAUCGUGCAGAAAAAAAAAAAAAACUGCACGAGAAGGAACAAGGA | 74.5 | 98.8 |  | 
UGUCGGAGCAGAGGAUAUACAUGAGGAUCACCCAUGUAAUAAAGUGAAGCCUGGACACAGGCAAUGUAGAAGGCUGCUCCGACA | 12.7 | 87.9 |  | 
CCGGAUAUGCAGGAUAUCGUAUCGGAGACGAUACGAGAAGGGUAUACAUGAGGAUCACCCAUGUGUCCUACCGG | 26.4 | 32.1 |  | 
CAGGUAGACUGAGGAUAUACAAGACUUAGUCUAUCUAGGUCAUUAACCACAUGAGGAUCACCCAUGUAGAAGGCAGUCUGCCUG | 17.7 | 23.9 |  | 
UAUGAGCGAGGAUAUGCUUGGGACUGUCGGAAGGUGGCGGGACAUGAGGAUCACCCAUGUAGAAGGCGCGAGCG | 70.7 | 82.8 |  | 
AUAUUGAUAGUAAGGAUAUGCGUGUGUGUAGUUAUGCAGAAGGUACAUGAGGAUCACCCAUGUAUUAAUGUGUG | 18.1 | 21.6 |  | 
AACAGCUCGUCAGGAUAUAUUUUCUUUUUAUGUAUUUAUGUACAUGAGGAUCACCCAUGUUGUUUGUAGAAGGGACGAGCUGAA | 20.1 | 16.7 |  | 
AGUCAGAGCAGAGGAUAUAUACAUGAGGAUCACCCAUGUGACUGCCUAUGCUCGAAAGAGUAUGUAUAGAAGGCUGCUCUGACA | 611 | 276 |  | 
ACGAGUACAGGAUAUACAUGAGGAUCACCCAUGUGAGAAUUAAGUGGCGUACCACAAAGUAGAAGGGUACUCGA | 40.3 | 236 |  | 
ACCAUUUACUAAUCCUCUAUACAUGAGGAUCACCCAUGUUAAGAGGAUAUCAUCGUUCGCCGCGUUGAGAAGGCUUAGCAUUCG | 14.8 | 23.1 |  | 

Sequence | apparent Kd [1] [nM] | apparent Kd [2] [nM] | apparent Kd [3] [nM] | apparent Kd [4] [nM]
GUAGAGUCAGGAUAUACAAAACCAUCGAUAGAUGGAUCCAUACAUGAGGAUCACCCAUGUAGAAGGGACUCUAC | 20.3 | 21.5 |  | 
ACAAAUGGAGGAUAUACAUGAGGAUCACCCAUGUAUAUCCUACAUAUGUGAUCUUUAUGUAGAAGGCCAUUUGA | 12.2 | 11.5 |  | 
UUUUUGUCAGGAUAUGACUAGAUGCACGUUAGUGUGUUUACUUAGAAGGGACAUGAGGAUCACCCAUGUAUUCC | 28.9 | 24.1 |  | 
GUCCUACAUGAGGAUCACCCAUGUGAGGAUAUGUGGUUAGCUGCUAGGUAGUUAGUAUGCAGAAGGUACGUGAA | 14.8 | 15.5 |  | 
CUCUUUUAAGGAUAUACAUGAGGAUCACCCAUGUGCAUAGGUAUGUCCGGGUCCUGGAGUAGAAGGUGGGACGG | 70.3 | 58.4 |  | 
CUACCUUAUGAGAAGGCGGUCAUGAAACAUGAUCGAGGAUAUCAUGUAAACAUGAGGAUCACCCAUGUAUGGGUAUUAUGGUAA |  |  | 226 | 28.8
GCCAUCGCAUGAGGAUAUGCUCGGGUUUCCCGAGCAGAAGGCAUGUCACAAGACAUGAGGAUCACCCAUGUAGUUAAGAUGGCA |  |  | 190 | 9.98
GUAGCAACAUGAGGAUCACCCAUGUAGGAUAUCGCUAUUGUAAUCAUGAAACAUGAUUACAAUAGCGAGAAGGACAUAUGCUAA | 8.33 | 10.7 |  | 
AUAUCCUAGAUAGGAUAUACUGAGGUUGAAUGGGUAGAAGGAUCGAUAGGGAAGACUACAUGAGGAUCACCCAUGUUGUGUAUU |  |  | 99.4 | 90.2
UUUGUCAUCGAGAAGGCCUCAACAUGAGGAUCACCCAUGUUGUAAUAUGGGAGGAUAUCGAUGAUACAGCUACGUUUCGUAGGG |  |  | 18.1 | 5.6
CGUAGUCCGUAGAAGGGUGACAUGAGGAUCACCCAUGUGCGAGCCGAGGGAGUCAGCGGCUCGCCACAGGAUAUACGGAGCACG |  |  | 44.5 | 52.9
AACACGAGAGGUGUUGUCUAAUCACAUGAGGAUCACCCAUGUAAGGAUAUCGCGGCUAUCGGCAUCGAGAAGGUACAGGGAGCA | 17.8 | 38.2 |  | 
UUAUACGUUGAGGAUAUGUUAUUUAGUAUAGUUACAGAAGGCGAUACAUGAGGAUCACCCAUGUUUAUGGGCAU | 196 | 153 |  | 
UAUUAAUACGAAGGAUAUGGUUACAUGAGGAUCACCCAUGUAUGUAUAUUGAUCUAGAUUUUUAACCAGAAGGUCGUGAGUAAA | 34.9 | 59 |  | 
GGGCUCGGAGGAUAUACAAUGGGCCCGGGAAACCGGGCCCUACAUGAGGAUCACCCAUGUAGAAGGUCGGGUCU | 15.5 | 24.1 |  | 
AAUAACAGAGGAUAUACUGUUUUAUGUGUUUGUUAUUUUAAACAUGAGGAUCACCCAUGUAGAAGGCUGAAUAA | 22.5 | 21.7 |  | 
CUGGACGUCGUAGGAUAUGUAGGAUAUUCCUACAUGAGGAUCACCCAUGUUGACAUGGAAGAAGGACAGAAGGACGAUGUCCAU |  |  | 229 | 4.55
UGUCAGAGCAGAGGAUAUUACAUGAGGAUCACCCAUGUAUGAACCAAUAGCUGGAAACAGCAAUGUAAGAAGGCUGCUCCGACA | 11.9 | 130 |  | 
CUCAUGUGAGGAUAUGUGAUCAACCUUCUAUAUAGAUGAUUACAGAAGGCACAUGAGGAUCACCCAUGUAGAUC | 23.4 | 18.3 |  | 
GGUCCAACAUGAGGAUAUAGCACCUUAUUGGUGCUAGAAGGCGUGUCGGUAGACAUGAGGAUCACCCAUGUAAUACAUUGGACC |  |  | 218 | 28.5
CGUGACGACAUAGGAUAUUGAUACAUGAGGAUCACCCAUGUCACCCAUUUAUCUCUAAGUGUUGACAAGAAGGAUGUGGUCACG |  |  | 10.1 | 9.33
ACUAGAUGAGGAUAUGCAUAUUUUCGUGUUCUUCUAGAUUAACAUGAGGAUCACCCAUGUAGAAGGCGUCUGGC | 18.6 | 33.8 |  | 
AUUCAGUCAGGAUAUCGUUAAUUUAAUUGUUUGUUUUAGUUCGAGAAGGGACAUGAGGAUCACCCAUGUACUUA | 25.9 | 27.3 |  | 
GGAUAGGACAGAGGAUAUACGUGCUAGAGAUACUAGCAAAAUUUCCUCACAUGAGGAUCACCCAUGUAGAAGGCUGUCCGAUCG | 14.6 | 323 |  | 
UUUAUUUUUACAGGAUAUCAUCUAUAUAACUCAUGCAAAUGUUUACAUGAGGAUCACCCAUGUUAUGAGAAGGGUAUUGAAACA |  |  | 361 | 216
UUACUAUUGGAGAAGGCUCGAUAAUAUAUAAAGGGAGGAUAUCCAACAUGAGGAUCACCCAUGUUUCACCCAUAUGAGGAUCAC | 14.8 | 15.7 |  | 
UUGAAGAUAGGAUAUACGAGGAGAGGAGAGAGAAGGUGAGGACAUGAGGAUCACCCAUGUAGAAGGAUCAGGAA | 81.5 | 62.5 |  | 
